Measurements: ChEMBL document CHEMBL1649560, “Beta-lactamase-mediated beta-lactam resistance in Campylobacter species: prevalence of Cj0299 (bla OXA-61) and evidence for a novel beta-Lactamase in C. jejuni” (2009)
Converted amounts (≈) assume the structure as drawn.

Assays:
Format in all cases: functional
[1] = system: Campylobacter jejuni; test: Antibacterial activity against bla gene-positive and nitrocefin reaction-negative beta-lactamase harboring Campylobacter jejuni isolate P1699 by NCCLS agar doubling dilution method
Outline: (§1)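 MICs of β-lactams by agar doubling dilution following the NCCLS (CLSI) Campylobacter Working Group procedure, with C. jejuni NCTC 11168 and C. coli NCTC 11366 as controls. Isolates were from UK poultry flocks. β-Lactamase status was set by Cj0299 PCR (281-bp amplimer) and by a nitrocefin colour change of sonicated lysate within 5 min, or within 30 min on repeat.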

[2] = system: Campylobacter coli; test: Antibacterial activity against Campylobacter coli by NCCLS agar doubling dilution method
Outline: (§2)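 MICs by agar doubling dilution following the NCCLS (CLSI) Campylobacter Working Group procedure, applied to ampicillin- and amoxicillin-resistant isolates from UK chicken flocks (2000–2006). C. jejuni NCTC 11168 and C. coli NCTC 11366 served as control strains. Resistance was called at an ampicillin cutoff of 8 μg/ml. Other agents were judged against Enterobacteriaceae guidelines (BSAC, CLSI).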

[3] = system: Campylobacter jejuni; test: Antibacterial activity against bla gene-positive and nitrocefin reaction-positive beta-lactamase harboring Campylobacter jejuni isolate P1650 by NCCLS agar doubling dilution method; outline: as §1
[4] = system: Campylobacter jejuni; test: Antibacterial activity against Campylobacter jejuni isolate P1093 harboring blaOXA-61::cat gene by NCCLS agar doubling dilution method
Outline: (§3)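 Agar doubling dilution MICs (NCCLS/CLSI Campylobacter Working Group method) against Cj0299-inactivated mutants. Mutants were made by transforming the C. jejuni isolate with pCI and selecting on Mueller-Hinton agar with 10 μg/ml chloramphenicol for 3–5 days. Chromosomal insertion was confirmed by PCR with Cj0299 and cat primers.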

[5] = system: Campylobacter jejuni; test: Antibacterial activity against Campylobacter jejuni isolate P270 harboring blaOXA-61::cat gene by NCCLS agar doubling dilution method
[6] = system: Campylobacter jejuni; test: Antibacterial activity against bla gene-positive and nitrocefin reaction-positive beta-lactamase harboring Campylobacter jejuni isolate P790 by NCCLS agar doubling dilution method
Outline: (§4)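 MICs by agar doubling dilution per the NCCLS (now CLSI) Campylobacter Working Group method. Isolates came from UK chicken flocks (feces, ceca or farm environment), 2000–2006. C. jejuni NCTC 11168 and C. coli NCTC 11366 served as control strains. The ampicillin resistance cutoff was 8 μg/ml; BSAC/CLSI Enterobacteriaceae guidelines were used for other agents.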

[7] = system: Campylobacter jejuni; test: Antibacterial activity against bla gene-positive and nitrocefin reaction-positive beta-lactamase harboring Campylobacter jejuni isolate P1093 by NCCLS agar doubling dilution method; outline: as §1
[8] = system: Campylobacter jejuni; test: Antibacterial activity against bla gene-positive and nitrocefin reaction-positive beta-lactamase harboring Campylobacter jejuni isolate P285 by NCCLS agar doubling dilution method; outline: as §4
[9] = system: Campylobacter jejuni; test: Antibacterial activity against Campylobacter jejuni isolate P338 harboring blaOXA-61::cat gene by NCCLS agar doubling dilution method; outline: as §3
[10] = system: Campylobacter jejuni; test: Antibacterial activity against bla gene-positive and nitrocefin reaction-negative beta-lactamase harboring Campylobacter jejuni isolate P1698 by NCCLS agar doubling dilution method; outline: as §1
[11] = system: Campylobacter jejuni; test: Antibacterial activity against bla gene-negative and nitrocefin reaction-positive beta-lactamase harboring Campylobacter jejuni isolate P854 by NCCLS agar doubling dilution method; outline: as §1
[12] = system: Campylobacter jejuni; test: Antibacterial activity against bla gene-positive and nitrocefin reaction-positive beta-lactamase harboring Campylobacter jejuni isolate P1618 by NCCLS agar doubling dilution method; outline: as §1
[13] = system: Campylobacter coli; test: Antibacterial activity against bla gene-positive and nitrocefin reaction-positive beta-lactamase harboring Campylobacter coli isolate P321 by NCCLS agar doubling dilution method; outline: as §1
[14] = system: Campylobacter jejuni; test: Antibacterial activity against bla gene-positive and nitrocefin reaction-positive beta-lactamase harboring Campylobacter jejuni isolate P316 by NCCLS agar doubling dilution method; outline: as §4
[15] = system: Campylobacter jejuni; test: Antibacterial activity against bla gene-positive and nitrocefin reaction-positive beta-lactamase harboring Campylobacter jejuni isolate P305 by NCCLS agar doubling dilution method; outline: as §4
[16] = system: Campylobacter jejuni; test: Antibacterial activity against bla gene-positive and nitrocefin reaction-negative beta-lactamase harboring Campylobacter jejuni NCTC 11168 by NCCLS agar doubling dilution method; outline: as §1
[17] = system: Campylobacter jejuni; test: Antibacterial activity against bla gene-negative and nitrocefin reaction-negative beta-lactamase harboring Campylobacter jejuni isolate P835 by NCCLS agar doubling dilution method; outline: as §1
[18] = system: Campylobacter jejuni; test: Antibacterial activity against bla gene-negative and nitrocefin reaction-negative beta-lactamase harboring Campylobacter jejuni isolate P850 by NCCLS agar doubling dilution method; outline: as §1
[19] = system: Campylobacter jejuni; test: Antibacterial activity against bla gene-negative and nitrocefin reaction-negative beta-lactamase harboring Campylobacter jejuni isolate P1962 by NCCLS agar doubling dilution method; outline: as §1
[20] = system: Campylobacter coli; test: Antibacterial activity against bla gene-positive and nitrocefin reaction-positive beta-lactamase harboring Campylobacter coli isolate P1826 by NCCLS agar doubling dilution method; outline: as §1
[21] = system: Campylobacter jejuni; test: Antibacterial activity against bla gene-positive and nitrocefin reaction-positive beta-lactamase harboring Campylobacter jejuni isolate P286 by NCCLS agar doubling dilution method; outline: as §4
[22] = system: Campylobacter coli; test: Antibacterial activity against bla-positive and beta-lactamase-weakly positive Campylobacter coli isolate P1627 by NCCLS agar doubling dilution method; outline: as §4
[23] = system: Campylobacter jejuni; test: Antibacterial activity against bla gene-positive and nitrocefin reaction-positive beta-lactamase harboring Campylobacter jejuni isolate P338 by NCCLS agar doubling dilution method; outline: as §4
[24] = system: Campylobacter jejuni; test: Antibacterial activity against bla gene-positive and nitrocefin reaction-positive beta-lactamase harboring Campylobacter jejuni isolate P1730 by NCCLS agar doubling dilution method; outline: as §4
[25] = system: Campylobacter jejuni; test: Antibacterial activity against Campylobacter jejuni by NCCLS agar doubling dilution method; outline: as §2
[26] = system: Campylobacter jejuni; test: Antibacterial activity against bla gene-negative and nitrocefin reaction-positive beta-lactamase harboring Campylobacter jejuni isolate P843 by NCCLS agar doubling dilution method; outline: as §1

## C[C@@H](O)[C@H]1C(=O)N2C(C(=O)O)=C(S[C@@H]3CN[C@H](C(=O)N(C)C)C3)[C@H](C)[C@H]12 [MEROPENEM]
[1]
  MIC: 0.015 µg/mL (≈ 0.0391 µM)
[2]
  MIC50: 0.12 µg/mL (≈ 0.313 µM)
  MIC90: 0.12 µg/mL (≈ 0.313 µM)
[3]
  MIC: 0.008 µg/mL (≈ 0.0209 µM)
[4]
  MIC: 0.03 µg/mL (≈ 0.0782 µM)
[5]
  MIC: 0.008 µg/mL (≈ 0.0209 µM)
[6]
  MIC: 0.12 µg/mL (≈ 0.313 µM)
[7]
  MIC: 0.5 µg/mL (≈ 1.3 µM)
[8]
  MIC: 0.015 µg/mL (≈ 0.0391 µM)
[9]
  MIC: 0.015 µg/mL (≈ 0.0391 µM)
[10]
  MIC: 0.015 µg/mL (≈ 0.0391 µM)
[11]
  MIC: 0.03 µg/mL (≈ 0.0782 µM)
[12]
  MIC: 0.008 µg/mL (≈ 0.0209 µM)
[13]
  MIC: 0.12 µg/mL (≈ 0.313 µM)
[14]
  MIC: 0.12 µg/mL (≈ 0.313 µM)
[15]
  MIC: 0.06 µg/mL (≈ 0.156 µM)
[16]
  MIC: 0.08 µg/mL (≈ 0.209 µM)
[17]
  MIC: < 0.015 µg/mL
[18]
  MIC: 0.03 µg/mL (≈ 0.0782 µM)
[19]
  MIC: 0.015 µg/mL (≈ 0.0391 µM)
[20]
  MIC: 0.06 µg/mL (≈ 0.156 µM)
[21]
  MIC: 0.25 µg/mL (≈ 0.652 µM)
[22]
  MIC: 0.03 µg/mL (≈ 0.0782 µM)
[23]
  MIC: 0.12 µg/mL (≈ 0.313 µM)
[24]
  MIC: 0.015 µg/mL (≈ 0.0391 µM)
[25]
  MIC50: 0.015 µg/mL (≈ 0.0391 µM)
  MIC90: 0.12 µg/mL (≈ 0.313 µM)
[26]
  MIC: 0.03 µg/mL (≈ 0.0782 µM)

## CC1(C)S[C@@H]2[C@H](NC(=O)Cc3ccccc3)C(=O)N2[C@H]1C(=O)O [PENICILLIN G]
[1]
  MIC: < 8 µg/mL
[2]
  MIC50: 128 µg/mL (≈ 383 µM)
  MIC90: 128 µg/mL (≈ 383 µM)
[3]
  MIC: 64 µg/mL (≈ 191 µM)
[4]
  MIC: 8 µg/mL (≈ 23.9 µM)
[5]
  MIC: 2 µg/mL (≈ 5.98 µM)
[6]
  MIC: 128 µg/mL (≈ 383 µM)
[7]
  MIC: 256 µg/mL (≈ 766 µM)
[8]
  MIC: 128 µg/mL (≈ 383 µM)
[9]
  MIC: 16 µg/mL (≈ 47.8 µM)
[10]
  MIC: < 8 µg/mL
[11]
  MIC: 256 µg/mL (≈ 766 µM)
[12]
  MIC: 64 µg/mL (≈ 191 µM)
[13]
  MIC: 64 µg/mL (≈ 191 µM)
[14]
  MIC: 128 µg/mL (≈ 383 µM)
[15]
  MIC: 128 µg/mL (≈ 383 µM)
[16]
  MIC: 8 µg/mL (≈ 23.9 µM)
[17]
  MIC: 4 µg/mL (≈ 12 µM)
[18]
  MIC: 64 µg/mL (≈ 191 µM)
[19]
  MIC: 8 µg/mL (≈ 23.9 µM)
[20]
  MIC: 128 µg/mL (≈ 383 µM)
[21]
  MIC: 128 µg/mL (≈ 383 µM)
[22]
  MIC: 8 µg/mL (≈ 23.9 µM)
[23]
  MIC: 128 µg/mL (≈ 383 µM)
[24]
  MIC: 64 µg/mL (≈ 191 µM)
[25]
  MIC50: 64 µg/mL (≈ 191 µM)
  MIC90: 256 µg/mL (≈ 766 µM)
[26]
  MIC: 64 µg/mL (≈ 191 µM)

## CCN1CCN(C(=O)N[C@@H](C(=O)N[C@@H]2C(=O)N3[C@@H]2SC(C)(C)[C@@H]3C(=O)O)c2ccccc2)C(=O)C1=O [PIPERACILLIN]
[1]
  MIC: 256 µg/mL (≈ 495 µM)
[2]
  MIC: 512 µg/mL (≈ 989 µM)
  MIC50: 512 µg/mL (≈ 989 µM)
  MIC90: 512 µg/mL (≈ 989 µM)
[3]
  MIC: > 512 µg/mL
[4]
  MIC: 16 µg/mL (≈ 30.9 µM)
[5]
  MIC: 8 µg/mL (≈ 15.5 µM)
[6]
  MIC: 128 µg/mL (≈ 247 µM)
[7]
  MIC: 128 µg/mL (≈ 247 µM)
[8]
  MIC: > 256 µg/mL
[9]
  MIC: 8 µg/mL (≈ 15.5 µM)
[10]
  MIC: > 512 µg/mL
[11]
  MIC: > 256 µg/mL
[12]
  MIC: > 512 µg/mL
[13]
  MIC: > 256 µg/mL
[14]
  MIC: > 256 µg/mL
[15]
  MIC: > 256 µg/mL
[16]
  MIC: 512 µg/mL (≈ 989 µM)
[17]
  MIC: > 256 µg/mL
[18]
  MIC: > 256 µg/mL
[19]
  MIC: > 256 µg/mL
[20]
  MIC: 512 µg/mL (≈ 989 µM)
[21]
  MIC: > 256 µg/mL
[22]
  MIC: 512 µg/mL (≈ 989 µM)
[23]
  MIC: > 256 µg/mL
[24]
  MIC: > 512 µg/mL
[25]
  MIC50: ≥ 512 µg/mL
  MIC90: > 512 µg/mL
[26]
  MIC: > 256 µg/mL
